Results: ChEMBL document CHEMBL4265871, “Novel alkylated azoles as potent antifungals” (Eur J Med Chem, 2017)
Values after ≈ are worked out from the molar mass of the structure shown.

Key:
[1] = Selectivity index, ratio of EC50 for toxicity in human BEAS2B cells to MIC50 for antifungal activity against ITC and FLC-susceptible Candida albicans ATCC MYA-2876; type: cell-based; details: BEAS-2B cells, read-out: Selectivity Index
How it was run: (§1)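 Ratio of the compound's EC50 against BEAS-2B cells to its MIC against the named C. albicans strain. […] For C. albicans strains other than ATCC 10231, trailing growth meant MIC-2 was taken, meaning 50% growth inhibition.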

[2] = Selectivity index, ratio of […] for toxicity in human A549 cells to MIC50 for antifungal activity against Aspergillus terreus ATCC MYA-3633; type: cell-based; details: read-out: Selectivity Index
Candida albicans [3] = test: Antifungal activity against ITC and FLC-resistant Candida albicans ATCC 1237 incubated for 48 hrs by modified CLSI M27-A3 protocol based method; type: functional; details: ATCC 1237, 48 h
How it was run: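 Because these Candida strains show trailing growth, MIC-2 was read, meaning 50% growth inhibition. Caspofungin and voriconazole were tested here; other controls came from earlier work.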

[4] = Hemolytic activity in mouse erythrocytes assessed as hemolysis level at 31.3 ug/ml incubated for 1 hr at 37 degC; type: ADME, cell-based, Erythrocyte; details: read-out: Activity
How it was run: (§2)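 Mouse erythrocytes incubated 1 h at 37 °C with test agents over 1.95 to 125 µg/mL. Percent lysis is read for each concentration.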

[5] = Toxicity in human BEAS2B cells assessed as reduction in cell viability incubated for 24 hrs by resazurin dye based assay; details: BEAS-2B cells
How it was run: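 Toxicity tested in the nucleated lines A549 and BEAS-2B to give EC50 values. Selectivity index is EC50 against the mammalian line divided by the MIC against a given fungal strain.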

Aspergillus flavus = test: Antifungal activity against Aspergillus flavus ATCC MYA-3631 incubated for 48 hrs by CLSI M38-A2 protocol based method; type: functional; details: ATCC MYA-3631, 48 h, read-out: MIC100
[6] = Selectivity index, ratio of EC50 for toxicity in human A549 cells to MIC50 for antifungal activity against Candida krusei ATCC 6258
[7] = Selectivity index, ratio of […] for toxicity in human A549 cells to MIC50 for antifungal activity against Aspergillus flavus ATCC MYA-3631; type: cell-based; details: read-out: Selectivity Index
[8] = Selectivity index, ratio of EC50 for toxicity in human A549 cells to MIC50 for antifungal activity against ITC and FLC-resistant Candida albicans ATCC 1237; type: cell-based; details: read-out: Selectivity Index
How it was run: (§3)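 Selectivity index is the EC50 against the mammalian line (A549 or BEAS-2B) divided by the MIC against the given fungal strain.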

[9] = Selectivity index, ratio of EC50 for toxicity in human A549 cells to MIC for antifungal activity against Candida parapsilosis ATCC 22019
Aspergillus nidulans = test: Antifungal activity against Aspergillus nidulans ATCC 38163 incubated for 48 hrs by CLSI M38-A2 protocol based method; type: functional; details: ATCC 38163, 48 h, read-out: MIC100
Aspergillus terreus = test: Antifungal activity against Aspergillus terreus ATCC MYA-3633 incubated for 48 hrs by CLSI M38-A2 protocol based method; type: functional; details: ATCC MYA-3633, 48 h, read-out: MIC100
[10] = Selectivity index, ratio of EC50 for toxicity in human A549 cells to MIC100 for antifungal activity against Candida albicans ATCC 10231; type: cell-based; details: read-out: Selectivity Index; how it was run: as §3
[11] = Selectivity index, ratio of EC50 for toxicity in human BEAS2B cells to MIC50 for antifungal activity against Candida glabrata ATCC 2001; type: cell-based; details: BEAS-2B cells, read-out: Selectivity Index; how it was run: as §3
[12] = Selectivity index, ratio of EC50 for toxicity in human A549 cells to MIC50 for antifungal activity against ITC and FLC-resistant Candida albicans ATCC MYA-90819; type: cell-based; details: read-out: Selectivity Index; how it was run: as §3
[13] = Selectivity index, ratio of EC50 for toxicity in human BEAS2B cells to MIC for antifungal activity against Candida parapsilosis ATCC 22019; details: BEAS-2B cells
[14] = Selectivity index, ratio of EC50 for toxicity in human BEAS2B cells to MIC50 for antifungal activity against Candida albicans ATCC 64124; type: cell-based; details: BEAS-2B cells, read-out: Selectivity Index; how it was run: as §3
[15] = Selectivity index, ratio of EC50 for toxicity in human BEAS2B cells to MIC100 for antifungal activity against Candida albicans ATCC 10231; type: cell-based; details: BEAS-2B cells, read-out: Selectivity Index; how it was run: as §3
Candida albicans [16] = test: Antifungal activity against Candida albicans ATCC 10231 incubated for 48 hrs by modified CLSI M27-A3 protocol based method; type: functional; details: ATCC 10231, 48 h, read-out: MIC100
How it was run: (§4)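 For C. albicans ATCC 10231, C. krusei ATCC 6258 and C. parapsilosis ATCC 22019, MIC-0 was read, meaning complete growth inhibition. For azole controls, MIC-2 (50% growth inhibition) was reported instead. Caspofungin and voriconazole were tested here; other controls came from earlier work.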

[17] = Selectivity index, ratio of EC50 for toxicity in human A549 cells to MIC50 for antifungal activity against Candida albicans ATCC 64124; type: cell-based; details: read-out: Selectivity Index; how it was run: as §3
[18] = Hemolytic activity in mouse erythrocytes assessed as hemolysis level at 3.9 ug/ml incubated for 1 hr at 37 degC; type: ADME, cell-based, Erythrocyte; details: read-out: Activity; how it was run: as §2
Pichia kudriavzevii = test: Antifungal activity against Candida krusei ATCC 6258 incubated for 48 hrs by modified CLSI M27-A3 protocol based method; type: functional; details: ATCC 6258, 48 h, read-out: MIC100; how it was run: as §4
[19] = Selectivity index, ratio of […] for toxicity in human A549 cells to MIC50 for antifungal activity against Aspergillus nidulans ATCC 38163; type: cell-based; details: read-out: Selectivity Index
[20] = Hemolytic activity in mouse erythrocytes assessed as hemolysis level at 1.95 ug/ml incubated for 1 hr at 37 degC; type: ADME, cell-based, Erythrocyte; details: read-out: Activity; how it was run: as §2
Candida albicans [21] = test: Antifungal activity against ITC and FLC-susceptible Candida albicans ATCC MYA-2310 incubated for 48 hrs by modified CLSI M27-A3 protocol based method; type: functional; details: ATCC MYA-2310, 48 h
Candida parapsilosis = test: Antifungal activity against Candida parapsilosis ATCC 22019 incubated for 48 hrs by modified CLSI M27-A3 protocol based method; type: functional; details: Lodderomyces parapsilosis, ATCC 22019, 48 h; read-out: MIC100; how it was run: as §4
Candida albicans [22] = test: Antifungal activity against ITC and FLC-resistant Candida albicans ATCC MYA-90819 incubated for 48 hrs by modified CLSI M27-A3 protocol based method; type: functional; details: ATCC MYA-90819, 48 h
[23] = Selectivity index, ratio of EC50 for toxicity in human BEAS2B cells to MIC50 for antifungal activity against ITC and FLC-susceptible Candida albicans ATCC MYA-2310; type: cell-based; details: BEAS-2B cells, read-out: Selectivity Index; how it was run: as §1
[24] = Hemolytic activity in mouse erythrocytes assessed as hemolysis level at 7.8 ug/ml incubated for 1 hr at 37 degC; type: ADME, cell-based, Erythrocyte; details: read-out: Activity; how it was run: as §2
[25] = Selectivity index, ratio of […] for toxicity in human BEAS2B cells to MIC50 for antifungal activity against Aspergillus nidulans ATCC 38163; type: cell-based; details: BEAS-2B cells, read-out: Selectivity Index
Nakaseomyces glabratus = test: Antifungal activity against Candida glabrata ATCC 2001 incubated for 48 hrs by modified CLSI M27-A3 protocol based method; type: functional; details: ATCC 2001, 48 h

Row | SMILES | selectivity ratio [1] | selectivity ratio [2] | MIC50 (Candida albicans [3]) [µM] | hemolysis at 1 h, 31.3 ug/ml [4] [%] | EC50 at 24 h [5] [µg/mL] | MIC (Aspergillus flavus) [µM] | selectivity ratio [6] | selectivity ratio [7] | selectivity ratio [8] | selectivity ratio [9] | MIC (Aspergillus nidulans) [µM] | MIC (Aspergillus terreus) [µM] | selectivity ratio [10] | selectivity ratio [11] | selectivity ratio [12] | selectivity ratio [13] | selectivity ratio [14] | selectivity ratio [15] | MIC (Candida albicans [16]) [µM] | selectivity ratio [17] | also measured
1 | CCCCCCC(O)(Cn1cncn1)c1ccccc1Cl (stereo not drawn) | 32 | 65 | 3.2 (≈ 0.985 µg/mL) | 0 | > 31.3 | 6.3 to 12.7 (≈ 1.94 to 3.91 µg/mL) | 261 | 8 to 16 | 32 | 261 | 0.19 (≈ 0.0585 µg/mL) | 1.6 (≈ 0.493 µg/mL) | 4 | 32 | 16 | 261 | 1 | 4 | 25.3 (≈ 7.79 µg/mL) | 1 | hemolysis at 1 h, 3.9 ug/ml [18]: 0%; MIC (Pichia kudriavzevii): 0.39 µM (≈ 0.12 µg/mL); selectivity ratio [19]: 522; hemolysis at 1 h, 1.95 ug/ml [20]: 0%; MIC50 (Candida albicans [21]): 6.3 µM (≈ 1.94 µg/mL); MIC (Candida parapsilosis): 0.39 µM (≈ 0.12 µg/mL); MIC50 (Candida albicans [22]): 6.3 µM (≈ 1.94 µg/mL); selectivity ratio [23]: 16; hemolysis at 1 h, 7.8 ug/ml [24]: 0%; selectivity ratio [25]: 522; MIC50 (Nakaseomyces glabratus): 3.2 µM (≈ 0.985 µg/mL)
2 | CCCCCC(O)(Cn1cncn1)c1ccc(F)cc1F (stereo not drawn) | 4 | 1 | 26.4 (≈ 7.8 µg/mL) | 10.1 | > 31.3 | 52.8 (≈ 15.6 µg/mL) | 130 | 2 | 4 | 1040 | 3.3 (≈ 0.975 µg/mL) | > 106 | 16 | 4 | 8 | 1040 | 4 | 16 | 6.6 (≈ 1.95 µg/mL) | 4 | hemolysis at 1 h, 3.9 ug/ml [18]: 0%; MIC (Pichia kudriavzevii): 0.81 µM (≈ 0.239 µg/mL); selectivity ratio [19]: 32; hemolysis at 1 h, 1.95 ug/ml [20]: 0%; MIC50 (Candida albicans [21]): 26.4 µM (≈ 7.8 µg/mL); MIC (Candida parapsilosis): < 0.1 µM; MIC50 (Candida albicans [22]): 13.2 µM (≈ 3.9 µg/mL); selectivity ratio [23]: 4; hemolysis at 1 h, 7.8 ug/ml [24]: 0%; selectivity ratio [25]: 32; MIC50 (Nakaseomyces glabratus): 26.4 µM (≈ 7.8 µg/mL)
3 | CCCCCCC(O)(Cn1cncn1)c1ccc(Cl)cc1Cl (stereo not drawn) | 29 | 5 | 5.7 (≈ 1.95 µg/mL) | 92 | 28 (≈ 81.8 µM) | 11.4 (≈ 3.9 µg/mL) | 667 | 5 | 10 | 667 | 1.4 (≈ 0.479 µg/mL) | 11.4 (≈ 3.9 µg/mL) | 83 | 14 | 10 | 933 | 14 | 117 | 0.7 (≈ 0.24 µg/mL) | 10 | hemolysis at 1 h, 3.9 ug/ml [18]: 0%; MIC (Pichia kudriavzevii): 0.09 µM (≈ 0.0308 µg/mL); selectivity ratio [19]: 42; hemolysis at 1 h, 1.95 ug/ml [20]: 0%; MIC50 (Candida albicans [21]): 5.7 µM (≈ 1.95 µg/mL); MIC (Candida parapsilosis): < 0.09 µM; MIC50 (Candida albicans [22]): 5.7 µM (≈ 1.95 µg/mL); selectivity ratio [23]: 14; hemolysis at 1 h, 7.8 ug/ml [24]: 1.6%; selectivity ratio [25]: 58; MIC50 (Nakaseomyces glabratus): 5.7 µM (≈ 1.95 µg/mL)
